Reference: PMC6045484 (ACS Omega, 2018)
Converted amounts (≈) assume the structure as drawn.

Tests used:
[1] = tested on: P. falciparum (W2); test: in vitro antimalarial activity, plasmodial LDH; type: cell-based, Plasmodium falciparum; settings: Plasmodium falciparum, W2, 72 h, read-out: P. falciparum (W2) IC50, CQ-resistant W2 strain, 72 h
How it was run: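 P. falciparum-infected erythrocytes (2% parasitemia, 2% hematocrit) in RPMI 1640 with 10% human serum and 60 μg/mL amikacin. Exposed to test compound dilutions for 72 h at 37 °C under 90% N2/5% O2/5% CO2. LDH measured with Malstat reagent (30 min, room temperature), then NBT/PES for 1 h in the dark, stopped with 5% acetic acid, read at 650 nm. IC50 from dose-response curves.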

[2] = tested on: L. donovani promastigotes; test: in vitro antileishmanial activity, alamarBlue assay; type: cell-based, Leishmania donovani; settings: 48 h; for IC50: read-out: L. donovani IC50, promastigotes, 48 h
[3] = tested on: A. fumigatus ATCC 90906; test: in vitro antifungal activity; type: cell-based, Aspergillus fumigatus; settings: Aspergillus fumigatus; for IC50: ATCC90906, read-out: A. fumigatus IC50; for MFC: ATCC90906, read-out: A. fumigatus MFC; for MIC: ATCC90906, read-out: A. fumigatus MIC
How it was run: (§1)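 Modified NCCLS broth method in Sabouraud dextrose. Inoculum set by OD630 to 1.5 × 10^3 CFU/mL. Test compound serially diluted in 20% DMSO/saline, duplicate wells, up to 20 μg/mL. Incubated 70–74 h at 35 °C; 530 nm read before and after. IC50 is 50% growth inhibition; MIC is no detectable growth. MFC from clear wells subcultured on agar. Amphotericin B control.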

[4] = tested on: C. neoformans ATCC90113; test: in vitro antifungal activity; type: cell-based, Cryptococcus neoformans; settings: Cryptococcus neoformans; for IC50: ATCC90113, read-out: C. neoformans IC50; for MFC: ATCC90113, read-out: C. neoformans MFC; for MIC: ATCC90113, read-out: C. neoformans MIC
How it was run: as §1

[5] = tested on: C. albicans ATCC90028; test: in vitro antifungal activity; type: cell-based, Candida albicans; settings: Candida albicans; for IC50: ATCC90028, read-out: C. albicans IC50; for MFC: ATCC90028, read-out: C. albicans MFC; for MIC: ATCC90028, read-out: C. albicans MIC
How it was run: as §1

[6] = tested on: M. intracellulare (ATCC23068); test: in vitro antibacterial activity, modified alamarBlue procedure; type: cell-based, Mycobacterium intracellulare; settings: Mycobacterium intracellulare; for IC50: ATCC23068, read-out: IC50 (concentration that affords 50% growth inhibition), M. intracellulare; for MBC: ATCC23068, read-out: MBC (minimum bactericidal concentration), M. intracellulare; for MIC: ATCC23068, read-out: MIC, M. intracellulare
How it was run: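 Modified alamarBlue microplate method. Test compound serially diluted in 20% DMSO/saline, duplicate wells, up to 20 μg/mL. Inoculum 2.0 × 10^6 CFU/mL in Middlebrook 7H9 with OADC, pH 7.3, containing 5% alamarBlue. Incubated 70–74 h at 37 °C, 10% CO2; fluorescence 544ex/590em read before and after. MIC: no blue-to-pink change. MBC by subculturing blue wells on agar. Ciprofloxacin control.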

[7] = tested on: SA (ATCC29213); test: in vitro antibacterial activity; type: cell-based; settings: Staphylococcus aureus; for IC50: ATCC29213, read-out: IC50 (concentration that affords 50% growth inhibition), SA; for MBC: ATCC29213, read-out: MBC (minimum bactericidal concentration), SA; for MIC: ATCC29213, read-out: MIC, SA
How it was run: (§2)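 Test compound serially diluted in 20% DMSO/saline and plated in duplicate, up to 20 μg/mL. Inoculum in cation-adjusted Mueller–Hinton broth, pH 7.3, set by OD630 to 5 × 10^5 CFU/mL. Incubated 16–20 h at 35 °C; 530 nm read before and after. IC50 is 50% growth inhibition; MIC is no detectable growth. MBC from clear wells subcultured on agar. Ciprofloxacin control.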

[8] = tested on: MRSA (ATCC33591); test: in vitro antibacterial activity; type: cell-based, methicillin-resistant Staphylococcus aureus; settings: Staphylococcus aureus, ATCC33591|MRSA, read-out: MIC, MRSA
How it was run: as §2

[9] = tested on: P. falciparum (D6); test: in vitro antimalarial activity, plasmodial LDH; type: cell-based, Plasmodium falciparum; settings: Plasmodium falciparum, D6, 72 h, read-out: P. falciparum (D6) IC50
[10] = tested on: SK-MEL, KB, BT-549, SK-OV-3, VERO and LLC-PK1 cells; test: cytotoxicity, neutral red uptake assay; type: cell-based, mammalian; settings: highest test concentration 4760 ng/mL
How it was run: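 Cells seeded at 25 000/well and allowed 24 h to reach confluence. Test compound was then added and incubated 48 h. Viable cells were counted by a modified neutral red uptake method. The panel was four human cancer lines and two noncancerous mammalian kidney lines. Doxorubicin served as positive control and DMSO as negative control.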

Row | SMILES | IC50 [1] | IC50 [3] | MFC [3] | MIC [3] | IC50 [4] | MFC [4] | MIC [4] | IC50 [5] | MFC [5] | MIC [5] | IC50 [6] | MBC [6] | MIC [6] | IC50 [7] | MBC [7] | MIC [7] | MIC [8] | IC50 [9] | cytotoxicity CTX [10] | also measured
1 | C[C@@H]1CC[C@H]2[C@@H](C)C(=O)O[C@@H]3O[C@@]4(C)CC[C@@H]1[C@]32OO4 [ART, artemisinin, reference compound] | 0.009 µg/mL (≈ 0.0319 µM) |  |  |  |  |  |  |  |  |  |  |  |  |  |  |  |  |  |  | 
2 | C[C@@H]1[C@H](O)[C@@H](C)/C=C/C=C/C=C/C=C/C=C/C=C/C=C/[C@H](O[C@@H]2O[C@H](C)[C@@H](O)[C@H](N)[C@@H]2O)C[C@@H]2O[C@](O)(C[C@@H](O)C[C@@H](O)[C@H](O)CC[C@@H](O)C[C@@H](O)CC(=O)O[C@H]1C)C[C@H](O)[C@H]2C(=O)O [amphotericin B (AMP), amphotericin B, reference compound] |  | 0.68 µg/mL (≈ 0.736 µM) | 2.5 µg/mL (≈ 2.71 µM) | 1.25 µg/mL (≈ 1.35 µM) | 0.3 µg/mL (≈ 0.325 µM) | 0.63 µg/mL (≈ 0.682 µM) | 0.63 µg/mL (≈ 0.682 µM) | 0.17 µg/mL (≈ 0.184 µM) | 1.25 µg/mL (≈ 1.35 µM) | 0.63 µg/mL (≈ 0.682 µM) |  |  |  |  |  |  |  |  |  | IC50 ([2]; Leishmania donovani): 0.1 µg/mL (≈ 0.108 µM); IC90 ([2]; Leishmania donovani, read-out: L. donovani IC90, promastigotes, 48 h): 0.3 µg/mL (≈ 0.325 µM)
3 | O=C(O)c1cn(C2CC2)c2cc(N3CCNCC3)c(F)cc2c1=O [ciprofloxacin, reference compound] |  |  |  |  |  |  |  |  |  |  | 0.28 µg/mL (≈ 0.845 µM) | 1 µg/mL (≈ 3.02 µM) | 0.5 µg/mL (≈ 1.51 µM) | 0.13 µg/mL (≈ 0.392 µM) | 1 µg/mL (≈ 3.02 µM) | 0.5 µg/mL (≈ 1.51 µM) | 0.25 µg/mL (≈ 0.754 µM) |  |  | 
4 | CCCCOc1c(OC)cc(NC(C)CCCN)c2nc(C(C)(C)C)ccc12 (centres unmarked) [compound 45, N^4-(5-Butoxy-2-tert-butyl-6-methoxyquinolin-8-yl)pentane-1,4-diamine] | 3.3 µg/mL (≈ 8.51 µM) | > 20 µg/mL | > 20 µg/mL | > 20 µg/mL | > 20 µg/mL | > 20 µg/mL | > 20 µg/mL | > 20 µg/mL | > 20 µg/mL | > 20 µg/mL | > 20 µg/mL | > 20 µg/mL | > 20 µg/mL | > 20 µg/mL | > 20 µg/mL | > 20 µg/mL | > 20 µg/mL | > 4.76 µg/mL | NC (NC, not cytotoxic up to 4760 ng/mL (4.76 μg/mL)) | 
5 | CCCCOc1c(OC)cc(NC(C)CCCNC(=O)C(N)CCCCN)c2nc(C(C)(C)C)ccc12 (centres unmarked) [compound 90, 2,6-Diamino-N-(4-(5-butoxy-2-tert-butyl-6-methoxyquinolin-8-ylamino)pentyl)-hexanamide] | 2.9 µg/mL (≈ 5.62 µM) | > 20 µg/mL | > 20 µg/mL | > 20 µg/mL | > 20 µg/mL | > 20 µg/mL | > 20 µg/mL | > 20 µg/mL | > 20 µg/mL | > 20 µg/mL | > 20 µg/mL | > 20 µg/mL | > 20 µg/mL | > 20 µg/mL | > 20 µg/mL | > 20 µg/mL | > 20 µg/mL | 4.7 µg/mL (≈ 9.11 µM) | NC (NC, not cytotoxic up to 4760 ng/mL (4.76 μg/mL)) | 
6 | CCCCOc1c(OC)cc(NC(C)CCCNC(=O)C(N)CCCN)c2nc(C(C)(C)C)ccc12 (centres unmarked) [compound 91, 2,5-Diamino-N-(4-(5-butoxy-2-tert-butyl-6-methoxyquinolin-8-ylamino)pentyl)-pentanamide] | 1.3 µg/mL (≈ 2.59 µM) | > 20 µg/mL | > 20 µg/mL | > 20 µg/mL | > 20 µg/mL | > 20 µg/mL | > 20 µg/mL | > 20 µg/mL | > 20 µg/mL | > 20 µg/mL | > 20 µg/mL | > 20 µg/mL | > 20 µg/mL | > 20 µg/mL | > 20 µg/mL | > 20 µg/mL | > 20 µg/mL | 2.8 µg/mL (≈ 5.58 µM) | NC (NC, not cytotoxic up to 4760 ng/mL (4.76 μg/mL)) | 
7 | CCCCCOc1c(OC)cc(NC(C)CCCNC(=O)C(N)CCCN)c2nc(C(C)(C)C)ccc12 (centres unmarked) [compound 93, 2,5-Diamino-N-(4-(2-tert-butyl-6-methoxy-5-(pentyloxy)quinolin-8-ylamino)-pentyl)pentanamide] | 0.87 µg/mL (≈ 1.69 µM) | > 20 µg/mL | > 20 µg/mL | > 20 µg/mL | 10.1 µg/mL (≈ 19.6 µM) | > 20 µg/mL | > 20 µg/mL | > 20 µg/mL | > 20 µg/mL | > 20 µg/mL | 8.99 µg/mL (≈ 17.4 µM) | > 20 µg/mL | > 20 µg/mL | > 20 µg/mL | > 20 µg/mL | > 20 µg/mL | > 20 µg/mL | 1 µg/mL (≈ 1.94 µM) | NC (NC, not cytotoxic up to 4760 ng/mL (4.76 μg/mL)) | 
8 | CCCCCCOc1c(OC)cc(NC(C)CCCNC(=O)C(N)CCCN)c2nc(C(C)(C)C)ccc12 (centres unmarked) [compound 100, 2,5-Diamino-N-(4-(2-tert-butyl-5-(hexyloxy)-6-methoxyquinolin-8-ylamino)-pentyl)pentanamide] | 0.73 µg/mL (≈ 1.38 µM) | > 20 µg/mL | > 20 µg/mL | > 20 µg/mL | > 20 µg/mL | > 20 µg/mL | > 20 µg/mL | > 20 µg/mL | > 20 µg/mL | > 20 µg/mL | 9.34 µg/mL (≈ 17.6 µM) | > 20 µg/mL | > 20 µg/mL | > 20 µg/mL | > 20 µg/mL | > 20 µg/mL | > 20 µg/mL | 0.86 µg/mL (≈ 1.62 µM) | NC (NC, not cytotoxic up to 4760 ng/mL (4.76 μg/mL)) | 
9 | N=C(N)c1ccc(OCCCCCOc2ccc(C(=N)N)cc2)cc1 [pentamidine, reference compound] |  |  |  |  |  |  |  |  |  |  |  |  |  |  |  |  |  |  |  | IC50 ([2]; Leishmania donovani): 1.4 µg/mL (≈ 4.11 µM); L. donovani IC50 ([2]; promastigotes): 1.1 µg/mL
